Shown are actives, neighbours in structure and some others; about 2.2% of the full set was active somewhere.
PAD4 FP inh = human PAD4 inhibitors, primary screen, biochemical, fluorescence polarization, 1536-well format; AID 485272, 2010; 330,000 compounds, 0.41% hits; Protein-arginine deiminase type-4 (Homo sapiens), Q9UM07; recombinant PAD4, RCA probe fluorescence polarization; inhibition, % at 6.36 µM;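 active means percent inhibition above a cutoff equal to the mean of all tested compounds plus 3 SD, cut at about 15% in these data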
GSTO1 inh = inhibitors of recombinant GSTO1, primary screen, counter-screen for RBBP9 inhibitor project, biochemical, fluorescence polarization | inhibition, % at 5.96 µM | Glutathione S-transferase omega-1 (Homo sapiens), P78417 | activity-based probe fluorescence polarization | AID 1974, 2009 | 300,000 compounds, 1.1% hits;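 active means inhibition above the campaign mean inhibition plus 3 SD, cut at about 35% in these data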
Rin1-Abl PPI inh = inhibitors of Rin1-Abl protein binding, primary screen, biochemical, TR-FRET; Tyrosine-protein kinase ABL1 (Homo sapiens) + Ras and Rab interactor 1 (Homo sapiens), …; inhibition, % at 7.35 µM; 360,000 compounds, 0.4% hits; in the data active means inhibition above about 5%, passing the limit was not always enough
Apaf1 inhib = inhibitors of human Apaf-1 apoptosome, primary screen, biochemical, DEVD-Rh110 fluorescence, uHTS. inhibition, % at 20 µM. Apoptotic protease-activating factor 1 (Homo sapiens), O14727. 330,000 compounds, 0.71% hits. reconstituted apoptosome caspase-3 activity. AID 489030, 2010; active means inhibition of at least 40% at 20 µM
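System: Apoptosome proteins | Medium: Hepes pH 7.5 with detergent and BSA | Also added: Cytochrome c trigger plus (Z-DEVD)2-Rh110 caspase-3 substrate | Incubation: 30 min compound preincubation, 50 min activation, room temperature | Detection: Rhodamine 110 fluorescence at Ex 480/Em 540 nm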
UBC13 polyUb = UBC13 polyubiquitin chain formation inhibitors, primary screen, biochemical, TR-FRET, uHTS; Ubiquitin-conjugating enzyme E2 N (Homo sapiens), P61088; inhibition, % at 20 µM; 330,000 compounds, 0.47% hits; AID 485273, 2010; in the data active means inhibition above about 45%, passing the limit was not always enough; inconclusive means no clear call, values can overlap the other calls
SUMO HTRF inh = inhibitors of in vitro SUMOylation cascade, primary screen, biochemical, HTRF, uHTS; SUMO-conjugating enzyme UBC9 (Homo sapiens), P63279; HTRF SUMOylation assay, SAE1/SAE2 + UBC9; inhibition, % at 35 µM; 290,000 compounds, 0.36% hits; AID 2006, 2009; in the data active means inhibition above about 50%, passing the limit was not always enough; inconclusive means no clear call, values can overlap the other calls
Casp3 counter = CASP3 inhibitor validation, counterassay for project on UBE2N polyubiquitination blockers, biochemical, one dose | 1,400 compounds, 4% hits | inhibition, % at 20 µM | Recombinant caspase-3, Caspase-Glo 3/7 luminescence, 60 min | shares compounds with UBC13 polyUb;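 active means mean inhibition across replicates above about 26%, limit read from the data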
UBC13 conf = UBC13 polyubiquitination inhibitors, single-point retest, confirmation, biochemical, TR-FRET, single concentration; inhibition, % at 10 µM; shares compounds with UBC13 polyUb; 1,400 compounds, 68% hits; AID 488859, 2010; in the data active means inhibition above about 45%; inconclusive means no clear call, values can overlap the other calls
Each line names hits and unclear results; the compound was inactive in the other large screens (follow-up assays come after a bar, where shown).

C=C(C)c1cccc(C(C)(C)NC(=O)N2CCN(C(=O)OCC)CC2)c1	none (no result: PAD4 FP inh, GSTO1 inh, Apaf1 inhib, UBC13 polyUb, SUMO HTRF inh)
CN(C)/C=C1/Sc2ccccc2C1=O	none
Cc1ccc(C)c(N(CC(=O)NC2CCCCC2)C(=O)CNC(=O)c2ccco2)c1	none
O=C(O)c1cc(-c2ccc(-c3ccc(F)cc3)o2)nc2ccccc12	none (no result: SUMO HTRF inh)
Cc1ccc(CNC(=O)Nc2ccc(F)cc2)n1C	none (no result: PAD4 FP inh, GSTO1 inh, Apaf1 inhib, UBC13 polyUb)
Cc1c(NC(=O)CCCCCN2C(=O)c3ccccc3C2=O)c(=O)n(-c2ccccc2)n1C	UBC13 polyUb 105.9 | Casp3 counter inactive | UBC13 conf 110.1
CCOc1ccccc1NC(=O)COc1cccnc1[N+](=O)[O-]	UBC13 polyUb 51 (no result: GSTO1 inh, SUMO HTRF inh) | Casp3 counter inactive | UBC13 conf inactive
CC1(C(=O)NS(=O)(=O)c2ccc(F)cc2F)CCN1C(=O)Cc1cc(F)ccc1F (configuration not stated)	none (no result: PAD4 FP inh, GSTO1 inh, Apaf1 inhib, UBC13 polyUb, SUMO HTRF inh)
C#CCOCCOCCOCCNc1nc(N2CCN(C(=O)CCCCCCCCCCNC(=O)[C@@H](CCC(=O)O)n3cc(CCCCCN)nn3)CC2)nc(N2CCN(C(=O)CCCCCCCCCCNC(=O)[C@H](CO)n3cc(CCCSC)nn3)CC2)n1	UBC13 polyUb 84 (no result: SUMO HTRF inh) | Casp3 counter inactive | UBC13 conf inactive
O=c1c(OC2OC(CO)C(O)C(O)C2OC2OC(CO)C(O)C(O)C2O)c(-c2ccc(O)cc2)oc2cc(O)cc(O)c12 (configuration not stated)	none
CC1=CC(C)(C)n2c(O)c(N=NC(N)=S)c3cccc1c32	UBC13 polyUb 75.9 | Casp3 counter inactive | UBC13 conf 93.6
COc1cc(/C=N/NC(=O)c2sc(N)c(C#N)c2C)ccc1O	UBC13 polyUb 51.2 | Casp3 counter inactive | UBC13 conf 55.5
O=[N+]([O-])c1ccccc1-c1ccc(/C=N/n2cnnc2)o1	none
C[C@@H]1O[C@@H](O[C@H]2[C@H](Oc3cc(O)c4c(c3)O[C@H](c3ccc(O)cc3)CC4=O)O[C@H](CO)[C@@H](O)[C@@H]2O)[C@H](O)[C@H](O)[C@H]1O	UBC13 polyUb 95 | Casp3 counter inactive | UBC13 conf 98
Cc1cc(C)cc(OCC(=O)NNC(=S)NC(=O)C2CC2)c1	UBC13 polyUb 83 | Casp3 counter inactive | UBC13 conf 104
Cn1c(=O)cc(OCCCC(=O)NCCN2CCN(c3ccccc3F)CC2)c2ccccc21	UBC13 polyUb 57.1 | Casp3 counter inactive | UBC13 conf inactive
CC(=O)Nc1ccc(NC(=O)c2nc(S(=O)(=O)Cc3cccc(C)c3)ncc2Cl)cc1	UBC13 polyUb 45 | Casp3 counter inactive | UBC13 conf 47
CCN(CC)CCOC(=O)c1ccc(NC(=O)c2cn(-c3ccccc3)nc2-c2cccs2)cc1	UBC13 polyUb 96 (no result: PAD4 FP inh, GSTO1 inh) | Casp3 counter inactive | UBC13 conf 111
CC1(C(=O)Nc2ccccc2)CCN1C(=O)C1(c2ccccc2)CC1 (configuration not stated)	none (no result: PAD4 FP inh, GSTO1 inh, Apaf1 inhib, UBC13 polyUb, SUMO HTRF inh)
Cc1ccc(S(=O)(=O)Nc2ccccc2N2CCCCC2)cc1	none (no result: GSTO1 inh, SUMO HTRF inh)
COc1ccc(-c2c3c(nc4sc(C(=O)Nc5ccccc5)c(N)c24)CCC3)cc1	UBC13 polyUb 46 (no result: SUMO HTRF inh) | Casp3 counter inactive | UBC13 conf inactive
Cc1cc(N2CCN(C)CC2)nc2ccc(NC(=S)N3CCN(c4ccc(Cl)cc4)CC3)cc12	UBC13 polyUb 76 | Casp3 counter inactive | UBC13 conf 70
CC(=O)Nc1ccc(NC(=O)CSc2ncc(C(=O)Nc3ccc(Cl)cc3)c(=O)n2C)cc1	UBC13 polyUb 55 (no result: SUMO HTRF inh) | Casp3 counter 97 | UBC13 conf inactive
CCOC(=O)C1CCN(C(=O)c2[nH]c(C(F)(F)F)nc2-c2ccccc2)CC1	none (no result: PAD4 FP inh, GSTO1 inh, Apaf1 inhib, UBC13 polyUb, SUMO HTRF inh)
N[C@@H](Cc1ccccc1)C(=O)N1CCC(C(=O)N[C@@H](CCC(=O)O)C(=O)O)CC1	none
Nc1nc(N)nc(-c2cc(C(F)(F)F)ccc2Cl)n1	UBC13 polyUb 51 (no result: SUMO HTRF inh) | Casp3 counter inactive | UBC13 conf inactive
O=C(O)Cn1c2ccccc2c2nc3ccccc3nc21	none (no result: PAD4 FP inh, GSTO1 inh, Apaf1 inhib, UBC13 polyUb, SUMO HTRF inh)
Brc1ccc(-c2nnc3ccc(N4CCN(c5ccccc5)CC4)nn23)cc1	UBC13 polyUb 61.9 | Casp3 counter inactive | UBC13 conf inactive
Cc1ccc(Cn2cc(C(=O)c3ccc(F)cc3)c(=O)c3cc4c(cc32)OCCO4)cc1	UBC13 polyUb 45 | Casp3 counter inactive | UBC13 conf inconclusive
COc1ccc(-c2ccc(CN3C(C(C)C)C(=O)N(Cc4cn(CC5CCCCC5)nn4)CCS3(=O)=O)cc2)cc1OC (configuration not stated)	none (no result: PAD4 FP inh, GSTO1 inh, Apaf1 inhib, UBC13 polyUb, SUMO HTRF inh)
COc1ccc(CNS(=O)(=O)c2ccc(F)c(C(=O)Nc3ccc(OC)cc3)c2)cc1	none
CN(C)CCCNC(=O)C(=O)NCC1OCCN1S(=O)(=O)c1cccs1 (configuration not stated)	Apaf1 inhib 64, UBC13 polyUb 46 | Casp3 counter inactive | UBC13 conf inactive
COc1ccccc1OCCNC(=O)c1cccc(S(=O)(=O)N2CCN(C)CC2)c1	none
C=CCn1c(NC(=O)c2ccc(C)cc2)nc2ccccc21	UBC13 polyUb 46 | Casp3 counter inactive | UBC13 conf inconclusive
N#Cc1ccc(S(=O)(=O)N2CCCCC2c2cc(C(=O)N3CCOCC3)no2)cc1 (configuration not stated)	none (no result: PAD4 FP inh, GSTO1 inh, Apaf1 inhib, UBC13 polyUb, SUMO HTRF inh)
O=C(Nc1ccc(C2=NCCN2)cc1)c1ccc(C(=O)Nc2ccc(C3=NCCN3)cc2)c([N+](=O)[O-])c1	UBC13 polyUb 107 | Casp3 counter inactive | UBC13 conf 123
CCc1nc2ccccc2c(C(=O)OCCN2C(=O)c3ccccc3C2=O)c1C	UBC13 polyUb 52.0 | Casp3 counter inactive | UBC13 conf 70.2
COC(=O)NC(=C(Cl)Cl)S(=O)(=O)c1ccccc1	none
O=c1cc(CN2CCN(S(=O)(=O)c3cccc(Cl)c3)CC2)c2ccc(O)cc2o1	none (no result: GSTO1 inh, SUMO HTRF inh)
CCOc1ccc(C2C(C#N)=C(N)Oc3nc[nH]c(=O)c32)cc1 (configuration not stated)	none
Cc1nc2ccccc2n1C1CCN(CC(=O)Nc2ccccc2Br)CC1	UBC13 polyUb 58.5 | Casp3 counter inactive | UBC13 conf 74.2
C[N+](C)(CCOc1ccccc1)Cc1ccccc1	none (no result: PAD4 FP inh, GSTO1 inh, Apaf1 inhib, UBC13 polyUb, SUMO HTRF inh)
CC(C)Cn1c(CCNC(=O)c2ccco2)nc2ccccc21	none (no result: SUMO HTRF inh)

Screening results deposited in PubChem BioAssay by several laboratories.
